Converted amounts (≈) assume the structure as drawn.
Experiments:
Staphylococcus aureus = experiment: Antibacterial activity against Staphylococcus aureus RN4220 after 18 hrs by microdilution method; format: functional
Summary of the method: (§1)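 Broth microdilution assay. The minimum restrictive concentration (MRC) was taken as the lowest concentration that reduced growth by at least 50%.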

Bacillus subtilis = experiment: Antibacterial activity against Bacillus subtilis KCTC 1021 after 18 hrs by microdilution method; format: functional; summary of the method: as §1
Peptide deformylase = target: T1, Peptide deformylase (Staphylococcus aureus subsp. aureus Mu50, UniProt P68825); experiment: Inhibition of Staphylococcus aureus peptide deformylase
T1 sequence (P68825 whole entry): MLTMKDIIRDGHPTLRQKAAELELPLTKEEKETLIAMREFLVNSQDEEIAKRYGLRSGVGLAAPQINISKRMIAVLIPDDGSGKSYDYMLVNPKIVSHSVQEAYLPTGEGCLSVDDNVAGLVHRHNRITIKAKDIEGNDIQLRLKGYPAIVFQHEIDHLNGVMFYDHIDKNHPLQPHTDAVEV

Escherichia coli = experiment: Antibacterial activity against Escherichia coli KCTC 1924 after 18 hrs by microdilution method; format: functional; details: KCTC 1924, 18 h; summary of the method: as §1

## CC[C@@H]1CCC/C=C/C=C/[C@H](O)C[C@@H](O)C/C=C\C=C\[C@@H](O[C@H]2O[C@@H](CO)[C@H](O)[C@@H](O)[C@@H]2O)C/C=C/C=C\C(=O)O1 [MACROLACTINN P]
Staphylococcus aureus
  MRC: 100 µg/mL
Bacillus subtilis
  MRC: 100 µg/mL
Peptide deformylase
  IC50: 57.7 µM
Escherichia coli
  MIC: 100 µg/mL (≈ 173 µM)

## C[C@@H]1CCC/C=C\C=C\[C@H](O)C[C@@H](O)C/C=C\C=C\[C@@H](O[C@H]2O[C@@H](CO)[C@H](O)[C@@H](O)[C@@H]2O)C/C=C/C=C\C(=O)O1 [MACROLACTIN Q]
Staphylococcus aureus
  MRC: 100 µg/mL
Bacillus subtilis
  MRC: 100 µg/mL
Peptide deformylase
  IC50: 12.1 µM
Escherichia coli
  MIC: 100 µg/mL (≈ 177 µM)

## C[C@@H]1CCC/C=C/CCC(=O)C[C@@H](O)C/C=C\C=C\[C@@H](O[C@H]2O[C@@H](CO)[C@H](O)[C@@H](O)[C@@H]2O)C/C=C/C=C\C(=O)O1 [MACROLACTIN O]
Staphylococcus aureus
  MRC: 100 µg/mL
Bacillus subtilis
  MRC: 100 µg/mL
Peptide deformylase
  IC50: 53.5 µM
Escherichia coli
  MIC: 100 µg/mL (≈ 177 µM)

## C[C@@H]1CCC/C=C/C=C/[C@H](O)C[C@@H](O)C/C=C/C=C/[C@@H](O[C@H]2O[C@@H](CO)[C@H](O)[C@@H](O)[C@@H]2O)C/C=C/C=C\C(=O)O1 [MACROLACTIN R]
Staphylococcus aureus
  MRC: 100 µg/mL
Bacillus subtilis
  MRC: 100 µg/mL
Peptide deformylase
  IC50: 61.5 µM
Escherichia coli
  MIC: 100 µg/mL (≈ 177 µM)

— ChEMBL document CHEMBL1141303, “Macrolactins O-R, glycosylated 24-membered lactones from Bacillus sp. AH159-1” (J Nat Prod, 2007)
